Data set [1] deals with HEK293. The data set can be described thus: Inhibition of NF-kappaB expressed in HEK293 cells assessed as inhibition of TNF-alpha-stimulated transcriptional activation at 10 uM treated 24 hrs before TNFalpha challenge measured after 20 to 24 hrs by luciferase reporter gene assay. The class given is cell-based. Summed up: (§1)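 Compounds in 0.1% DMSO (10 µM–1 nM) were added to replicate wells for 24 h. Cells were then stimulated with TNF-α for 20–24 h and read with Bright-Glo luciferase. Mean RLU was normalized to the maximal control; IC50 came from a six-point dose response.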
A general note: A reporter such as luciferase makes a cellular process visible.

Data set [2] in a line: Inhibition of NF-kappaB expressed in HEK293 cells assessed as inhibition of TNF-alpha-stimulated transcriptional activation treated 24 hrs before TNFalpha challenge measured after 20 to 24 hrs by luciferase reporter gene assay. The class given is cell-based. In a few lines: as §1
Data set [3] relates to HEK293. The data set is described as follows: Cytotoxicity against TNF-alpha-stimulated HEK293 cells at 10 uM treated 24 hrs before TNFalpha challenge measured after 20 to 24 hrs. The class given is cell-based. Particulars: human, hek293, 10 µM.
A further data set deals with Rattus norvegicus. The data set is described as follows: Antiinflammatory activity against carrageenan-induced paw edema in Sprague-Dawley rat assessed as reduction in paw volume at 50 mg/kg, po dosed 1 hr before carrageenan challenge measured after 3 hrs by plethysmometry. The class given is functional. Details: scale not given: the % may be the effect or the level left. (In the carrageenan paw model, swelling and tenderness develop within hours.)

Data set [4] concerns the target Transcription factor Jun (Homo sapiens) (UniProt P05412). The data set can be described thus: Inhibition of AP-1 expressed in HEK293 cells assessed as PMA-stimulated transcriptional activation at 10 uM treated 24 hrs before PMA challenge measured after 20 to 24 hrs by luciferase reporter gene assay. The data set is classed as cell-based. Summed up:
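HEK-293 cells stably carrying a minimal-promoter luciferase construct with tandem AP-1 elements (TGACTAA) were plated at 5 × 10⁴ cells/well and held 24 h at 37 °C in 5% CO₂. Compounds in 0.1% DMSO (10 µM–1 nM) were added to replicate wells for 24 h. Cells were then stimulated with PMA for 20–24 h and read with Bright-Glo luminescence. Mean RLU was normalized to the maximal control; IC50 came from a six-point dose response.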

Another data set deals with PC-3. The data set can be described thus: Cytotoxicity against human PC3 cells. The class given is functional, cell-based.
Another data set has as its system Mus musculus. The data set is described as follows: Inhibition of LPS-stimulated NF-kappaB activation in transgenic FVB mouse assessed as decrease in NF-kappaB activity at 50 mg/kg, po QD for 3 days before LPS challenge measured after 3 hrs by bioluminescence based luciferase reporter gene assay relative to control. The class given is functional. On the set-up: scale not given: the % may be the effect or the level left.

In a further data set the test system is LNCaP. The data set can be described thus: Cytotoxicity against human LNCAP cells. The data set is classed as functional, cell-based.
A further data set relates to TCC-SUP. The data set is described as follows: Cytotoxicity against human TCCSUP cells. The data set is classed as functional, cell-based.

Activity calls are given as the source filed them. The rule behind the calls is not given here.

Sequence of Transcription factor Jun (Homo sapiens) (P05412 whole entry): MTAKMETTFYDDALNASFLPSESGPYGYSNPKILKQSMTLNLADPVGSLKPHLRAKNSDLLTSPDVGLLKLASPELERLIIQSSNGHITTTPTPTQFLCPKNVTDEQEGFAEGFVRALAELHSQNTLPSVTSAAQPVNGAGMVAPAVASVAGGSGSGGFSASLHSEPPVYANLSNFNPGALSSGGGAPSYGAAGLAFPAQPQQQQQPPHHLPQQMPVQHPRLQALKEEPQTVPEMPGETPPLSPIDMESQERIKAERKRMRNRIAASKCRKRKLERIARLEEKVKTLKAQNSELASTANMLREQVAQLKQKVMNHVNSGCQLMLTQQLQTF

In the case of `Cc1ccccc1-n1c(-c2cc(-c3ccncc3)c(N3CCOCC3)s2)nc2ccccc2c1=O`, the results for the inhibition (with HEK293 [1]; in [4]) were 53% and 0%, respectively. In addition, the IC50 in data set [2] turned out to be 7.1 µM. In addition, the Activity result with HEK293 [3] is “Non-toxic”; in the data set with Rattus norvegicus, 51%.
Taken in the same sequence, the figures for `O=c1c2ccccc2nc(-c2cc(-c3ccncc3)c(N3CCOCC3)s2)n1-c1ccccc1Cl` were 80%, 35%, 10.3 µM, “Non-toxic” and 43%.
Taken in the same sequence, the figures for `COc1ccc(-n2c(-c3cc(-c4ccc(S(C)(=O)=O)cc4)c(N4CCOCC4)s3)nc3ccccc3c2=O)cc1` were 60%, 10%, 26 µM, “Non-toxic” and 53%.
Taken in the same sequence, the figures for `O=c1c2ccccc2nc(-c2cc(-c3ccncc3)c(N3CCOCC3)s2)n1-c1ccc(Cl)cc1` were 68%, 32%, 11.4 µM, “Non-toxic” and 52%.
Regarding `CC(=O)c1ccc(-n2c(-c3cc(-c4ccncc4)c(N4CCOCC4)s3)nc3ccccc3c2=O)cc1`, the inhibition with HEK293 [1] was 66%; in data set [4] it was 84%. Moreover, the result in the data set with PC-3, in the data set with LNCaP and with TCC-SUP was Active. Also, the Activity with Mus musculus is 43%; with HEK293 [3] it was “Non-toxic”; in the data set on Rattus norvegicus, 81%. Besides, in data set [2], the concentration for half-maximal inhibition (IC50) is 10 µM.

For orientation: inhibition means the relative decrease from the control value, in per cent. Usually IC50 stands for the midpoint of a concentration-inhibition curve.

These data come from ChEMBL document CHEMBL1156197, “Design, synthesis and evaluation of novel 2-thiophen-5-yl-3H-quinazolin-4-one analogues as inhibitors of transcription factors NF-kappaB and AP-1 mediated transcriptional activation: Their possible utilization as anti-inflammatory and anti-cancer agents” (Bioorg Med Chem, 2010).
